Data reported in ChEMBL document CHEMBL4376826 (J Med Chem, 2020).
Values after ≈ are worked out from the molar mass of the structure shown.

Key:
[1] = Intrinsic clearance in mouse liver S9 fraction; format: ADME, subcellular; conditions: read-out: CLH
[2] = Half life in mouse liver S9 fraction; format: ADME, subcellular
Outline: (§1)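 Metabolic stability of the dihydrodiols measured in vitro with mouse and human liver S9 fractions and with mouse and human hepatocytes; half-life from substrate depletion.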

[3] = Retention time in beta-naphthoflavone/phenobarbital-induced rat liver S9 fraction at 100 ug/ml in presence of NADPH measured after 4 hrs by UV-Vis spectroscopy; format: ADME, subcellular; conditions: s9, 4 h
[4] = Intrinsic clearance in human hepatocytes; format: ADME, cell-based, Hepatocyte
[5] = Protein binding in mouse plasma assessed as bound fraction; format: ADME, cell-free
Outline: (§2)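 Binding measured in 100% plasma; reported as fraction bound.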

[6] = Kinetic aqueous solubility of the compound; format: physicochemical; conditions: buffer; read-out: Kinetic_solubility
[7] = target: UDP-glucuronosyltransferase 1A4 (Homo sapiens, UniProt P22310); experiment: Drug metabolism assessed as human UGT1A4-mediated metabolism by measuring intrinsic clearance; format: ADME; conditions: recombinant enzyme
Chain of UDP-glucuronosyltransferase 1A4 (P22310 whole entry): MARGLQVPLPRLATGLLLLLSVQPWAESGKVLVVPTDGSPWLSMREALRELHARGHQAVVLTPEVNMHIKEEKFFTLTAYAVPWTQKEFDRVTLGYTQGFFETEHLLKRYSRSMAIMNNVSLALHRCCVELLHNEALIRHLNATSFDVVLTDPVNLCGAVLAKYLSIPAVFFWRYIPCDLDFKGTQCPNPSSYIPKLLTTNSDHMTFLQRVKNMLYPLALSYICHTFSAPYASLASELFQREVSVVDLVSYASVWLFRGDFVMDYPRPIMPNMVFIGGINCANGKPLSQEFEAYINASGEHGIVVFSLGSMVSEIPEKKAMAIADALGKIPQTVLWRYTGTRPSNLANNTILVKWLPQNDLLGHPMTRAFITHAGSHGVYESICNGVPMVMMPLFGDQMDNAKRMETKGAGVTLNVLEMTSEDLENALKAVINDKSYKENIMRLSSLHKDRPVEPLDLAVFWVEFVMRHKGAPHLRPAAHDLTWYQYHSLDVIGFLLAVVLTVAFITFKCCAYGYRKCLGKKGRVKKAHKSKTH

[8] = Permeability at pH 7.4 by PAMPA; format: ADME; conditions: read-out: permeability
[9] = target: Solute carrier organic anion transporter family member 1B3 (Homo sapiens, UniProt Q9NPD5); experiment: Inhibition of OATP1B3 (unknown origin); format: ADME
Chain of Solute carrier organic anion transporter family member 1B3 (Q9NPD5 whole entry): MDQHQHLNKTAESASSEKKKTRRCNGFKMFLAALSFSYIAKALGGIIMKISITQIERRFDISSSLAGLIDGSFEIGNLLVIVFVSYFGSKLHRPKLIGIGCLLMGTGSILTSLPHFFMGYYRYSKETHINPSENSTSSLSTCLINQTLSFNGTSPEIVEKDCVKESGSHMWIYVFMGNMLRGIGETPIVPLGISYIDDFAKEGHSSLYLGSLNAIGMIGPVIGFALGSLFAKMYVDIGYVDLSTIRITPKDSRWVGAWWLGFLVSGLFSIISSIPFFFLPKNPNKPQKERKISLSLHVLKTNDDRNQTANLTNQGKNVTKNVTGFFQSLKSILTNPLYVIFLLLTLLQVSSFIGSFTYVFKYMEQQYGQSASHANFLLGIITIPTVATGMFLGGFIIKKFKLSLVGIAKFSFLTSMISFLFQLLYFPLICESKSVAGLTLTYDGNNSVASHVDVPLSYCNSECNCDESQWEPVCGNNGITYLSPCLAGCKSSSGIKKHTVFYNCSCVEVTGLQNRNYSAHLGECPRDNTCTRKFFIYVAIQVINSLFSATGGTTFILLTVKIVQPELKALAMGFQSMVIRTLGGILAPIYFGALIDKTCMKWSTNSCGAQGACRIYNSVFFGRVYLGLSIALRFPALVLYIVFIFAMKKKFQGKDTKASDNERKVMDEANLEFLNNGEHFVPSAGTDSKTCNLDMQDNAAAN

[10] = Half life in human hepatocytes; format: ADME, cell-based, Hepatocyte; outline: as §1
[11] = Inhibition of adenosine transporter (unknown origin); format: ADME, Homo sapiens
[12] = Half life in human liver S9 fraction; format: ADME, subcellular; outline: as §1
[13] = Retention time in beta-naphthoflavone/phenobarbital-induced rat liver S9 fraction at 100 ug/ml in presence of NADPH by LC-MS/MS analysis; format: ADME, subcellular
[14] = Intrinsic clearance in mouse hepatocytes; format: ADME, cell-based, Hepatocyte
[15] = Inhibition of adenosine transporter (unknown origin) at 10 uM; format: ADME; conditions: human
UGT1A9 = UGT1A9 (Homo sapiens, UniProt O60656); experiment: Inhibition of human UGT1A9 assessed as residual enzyme activity at 10 uM relative to control; format: ADME; conditions: read-out: Activity
Chain of UGT1A9 (O60656 whole entry): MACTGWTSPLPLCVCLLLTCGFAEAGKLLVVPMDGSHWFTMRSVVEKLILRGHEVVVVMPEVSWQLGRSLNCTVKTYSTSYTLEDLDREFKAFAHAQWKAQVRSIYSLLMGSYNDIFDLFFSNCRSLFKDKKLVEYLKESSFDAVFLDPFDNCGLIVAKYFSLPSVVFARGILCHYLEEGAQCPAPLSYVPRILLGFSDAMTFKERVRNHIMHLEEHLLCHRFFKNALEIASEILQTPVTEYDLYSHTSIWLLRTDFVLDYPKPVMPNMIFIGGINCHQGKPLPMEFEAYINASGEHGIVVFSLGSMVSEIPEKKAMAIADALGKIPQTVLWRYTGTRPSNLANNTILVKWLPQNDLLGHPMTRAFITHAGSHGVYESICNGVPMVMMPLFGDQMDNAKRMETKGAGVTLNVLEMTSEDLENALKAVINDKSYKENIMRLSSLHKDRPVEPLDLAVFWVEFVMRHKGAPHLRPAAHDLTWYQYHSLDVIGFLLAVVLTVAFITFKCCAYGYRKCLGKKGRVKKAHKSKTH

[16] = Lipophilicity, logD of the compound at pH 7.4; format: physicochemical; conditions: buffer
[17] = target: Solute carrier organic anion transporter family member 1B1 (Homo sapiens, UniProt Q9Y6L6); experiment: Inhibition of OATP1B1 (unknown origin); format: ADME
Chain of Solute carrier organic anion transporter family member 1B1 (Q9Y6L6 whole entry): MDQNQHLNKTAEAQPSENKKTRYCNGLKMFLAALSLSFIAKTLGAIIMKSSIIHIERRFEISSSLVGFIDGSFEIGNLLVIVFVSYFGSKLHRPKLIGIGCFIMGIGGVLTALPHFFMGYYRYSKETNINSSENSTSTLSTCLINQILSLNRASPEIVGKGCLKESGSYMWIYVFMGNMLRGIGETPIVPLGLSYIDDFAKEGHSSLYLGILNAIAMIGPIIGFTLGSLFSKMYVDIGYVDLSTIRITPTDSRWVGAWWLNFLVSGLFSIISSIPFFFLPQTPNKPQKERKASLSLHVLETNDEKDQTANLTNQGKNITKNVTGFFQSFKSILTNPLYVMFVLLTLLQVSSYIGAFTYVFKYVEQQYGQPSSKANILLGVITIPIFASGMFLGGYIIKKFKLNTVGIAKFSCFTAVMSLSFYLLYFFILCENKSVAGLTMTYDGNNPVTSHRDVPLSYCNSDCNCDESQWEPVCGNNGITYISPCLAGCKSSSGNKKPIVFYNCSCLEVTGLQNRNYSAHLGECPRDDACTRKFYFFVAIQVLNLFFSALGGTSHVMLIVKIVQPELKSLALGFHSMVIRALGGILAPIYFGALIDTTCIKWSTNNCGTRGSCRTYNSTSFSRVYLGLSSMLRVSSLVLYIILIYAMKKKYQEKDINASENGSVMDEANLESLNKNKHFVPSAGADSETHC

[18] = tested on: UDP-glucuronosyltransferases (UGTs); experiment: Drug metabolism assessed as human UGT-mediated metabolism by measuring intrinsic clearance; format: ADME, protein assay
[19] = Retention time in human plasma by LC-MS/MS analysis; format: ADME, cell-free
[20] = Intrinsic clearance in human liver S9 fraction; format: ADME, subcellular; conditions: read-out: CLH
[21] = target: T1, Amine oxidase [flavin-containing] B (Homo sapiens, UniProt P27338); experiment: Inhibition of monoamino oxidase B (unknown origin) at 10 uM
T1 sequence (P27338 whole entry): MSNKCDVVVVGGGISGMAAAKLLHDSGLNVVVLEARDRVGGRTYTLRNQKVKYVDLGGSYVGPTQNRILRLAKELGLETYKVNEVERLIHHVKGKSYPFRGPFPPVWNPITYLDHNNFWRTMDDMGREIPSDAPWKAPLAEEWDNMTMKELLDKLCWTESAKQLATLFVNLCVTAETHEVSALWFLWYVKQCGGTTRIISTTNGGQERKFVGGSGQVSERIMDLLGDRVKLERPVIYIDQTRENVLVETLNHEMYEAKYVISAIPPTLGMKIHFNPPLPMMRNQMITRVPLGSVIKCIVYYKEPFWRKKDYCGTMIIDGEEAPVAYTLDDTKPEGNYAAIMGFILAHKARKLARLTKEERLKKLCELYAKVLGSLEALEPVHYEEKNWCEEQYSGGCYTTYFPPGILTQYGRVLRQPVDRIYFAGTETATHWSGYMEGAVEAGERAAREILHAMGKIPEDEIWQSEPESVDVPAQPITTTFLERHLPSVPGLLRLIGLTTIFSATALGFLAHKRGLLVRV

[22] = target: Broad substrate specificity ATP-binding cassette transporter ABCG2 (Homo sapiens, UniProt Q9UNQ0); experiment: Inhibition of BCRP (unknown origin); format: ADME
Chain of Broad substrate specificity ATP-binding cassette transporter ABCG2 (Q9UNQ0 whole entry): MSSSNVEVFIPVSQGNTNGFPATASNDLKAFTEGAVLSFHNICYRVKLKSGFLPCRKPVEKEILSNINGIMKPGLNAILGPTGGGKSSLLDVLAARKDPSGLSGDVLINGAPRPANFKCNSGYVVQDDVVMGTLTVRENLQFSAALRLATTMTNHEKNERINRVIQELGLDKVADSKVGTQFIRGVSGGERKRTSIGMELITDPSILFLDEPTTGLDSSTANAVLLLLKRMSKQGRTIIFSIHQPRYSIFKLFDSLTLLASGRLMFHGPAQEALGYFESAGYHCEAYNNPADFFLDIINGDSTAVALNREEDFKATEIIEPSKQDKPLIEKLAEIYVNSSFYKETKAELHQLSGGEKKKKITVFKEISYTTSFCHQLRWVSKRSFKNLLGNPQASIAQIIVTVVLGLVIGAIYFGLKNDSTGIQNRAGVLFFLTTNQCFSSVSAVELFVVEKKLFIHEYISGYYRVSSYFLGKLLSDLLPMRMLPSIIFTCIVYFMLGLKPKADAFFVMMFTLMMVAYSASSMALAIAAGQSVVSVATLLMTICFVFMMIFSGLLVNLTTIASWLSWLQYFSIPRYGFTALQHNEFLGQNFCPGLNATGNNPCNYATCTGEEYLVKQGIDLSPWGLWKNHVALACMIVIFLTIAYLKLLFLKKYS

[23] = Half life in mouse hepatocytes; format: ADME, cell-based, Hepatocyte; outline: as §1
[24] = target: Multidrug and toxin extrusion protein 1 (Homo sapiens, UniProt Q96FL8); experiment: Inhibition of MATE1 (unknown origin); format: ADME
Chain of Multidrug and toxin extrusion protein 1 (Q96FL8 whole entry): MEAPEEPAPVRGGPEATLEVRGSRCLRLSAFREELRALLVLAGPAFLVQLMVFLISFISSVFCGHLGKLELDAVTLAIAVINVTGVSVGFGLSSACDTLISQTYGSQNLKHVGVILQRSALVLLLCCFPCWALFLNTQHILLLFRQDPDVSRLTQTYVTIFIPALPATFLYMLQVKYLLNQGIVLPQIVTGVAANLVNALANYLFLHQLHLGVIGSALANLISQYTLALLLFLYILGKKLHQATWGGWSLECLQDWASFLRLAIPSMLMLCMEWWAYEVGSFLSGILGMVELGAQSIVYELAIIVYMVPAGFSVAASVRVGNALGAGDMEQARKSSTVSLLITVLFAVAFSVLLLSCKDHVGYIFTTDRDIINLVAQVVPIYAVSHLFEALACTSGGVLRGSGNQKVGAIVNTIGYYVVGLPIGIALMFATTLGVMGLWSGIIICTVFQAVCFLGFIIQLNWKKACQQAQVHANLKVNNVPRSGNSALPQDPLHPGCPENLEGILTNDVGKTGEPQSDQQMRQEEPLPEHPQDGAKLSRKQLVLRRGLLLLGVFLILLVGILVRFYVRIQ

UGT1A3 = UGT1A3 (Homo sapiens, UniProt P35503); experiment: Inhibition of human UGT1A3 assessed as residual enzyme activity at 10 uM relative to control; format: ADME; conditions: read-out: Activity
Chain of UGT1A3 (P35503 whole entry): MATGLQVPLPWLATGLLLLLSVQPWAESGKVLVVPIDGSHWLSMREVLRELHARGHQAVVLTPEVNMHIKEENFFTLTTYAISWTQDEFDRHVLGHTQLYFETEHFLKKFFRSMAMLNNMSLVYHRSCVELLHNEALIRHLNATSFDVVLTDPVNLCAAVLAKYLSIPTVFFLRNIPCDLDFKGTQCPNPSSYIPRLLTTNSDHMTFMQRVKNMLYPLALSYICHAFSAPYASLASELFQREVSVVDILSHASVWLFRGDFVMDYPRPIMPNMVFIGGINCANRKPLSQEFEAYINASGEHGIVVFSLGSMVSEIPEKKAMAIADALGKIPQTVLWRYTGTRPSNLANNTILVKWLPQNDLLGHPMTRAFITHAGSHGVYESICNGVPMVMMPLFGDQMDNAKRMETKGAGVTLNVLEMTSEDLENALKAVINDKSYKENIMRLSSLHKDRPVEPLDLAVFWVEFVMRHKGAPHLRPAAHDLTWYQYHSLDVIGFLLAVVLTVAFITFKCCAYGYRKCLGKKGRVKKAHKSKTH

[25] = Drug level in beta-naphthoflavone/phenobarbital-induced rat liver S9 fraction treated with 100 ug/ml Ezutromid-1 assessed as compound formation in presence of NADPH measured after 4 hrs by UV-Vis spectroscopy; format: ADME, subcellular; conditions: s9, 4 h
[26] = Protein binding in human plasma assessed as bound fraction; format: ADME, cell-free; conditions: read-out: PPB (converted); outline: as §2
[27] = target: T1, Amine oxidase [flavin-containing] B; experiment: Inhibition of monoamino oxidase B (unknown origin)

`CCS(=O)(=O)c1ccc2oc(-c3ccc4c(c3)C=C[C@H](O)[C@H]4O)nc2c1` gave a microsomal CLint [1] of 35 µL/min/mg, a half-life [2] of 39 min and a Retention time [3] of 26.7 min. The CLH [4] was 8 µL/min/mg, the PPB [5] was “Not Active” and the solubility kinetic [6] was 96 µM (≈ 35.7 µg/mL). For the same compound, the CL [7] was < 2.9 µL/min/pmol, the Papp [8] was 33.3 ×10⁻⁶ cm/s and the “inhibition (INH)” value [9] was “Active”. The half-life [10] was 85 min, the IC50 [11] was 3.9 µM and the half-life [12] was > 138 min. The Retention_time [13] was 8.2 min, the CLH [14] was 98 µL/min/mg and the “inhibition (INH)” value [15] was “Active”. For the same compound, the activity at 10 µM (UGT1A9) was 12%, the logD [16] was 2.04 and the “inhibition (INH)” value [17] was “Active”. The CL [18] was < 5.8 µL/min/pmol, the Retention_time [19] was 8.1 min and the microsomal CLint [20] was < 10 µL/min/mg. The “inhibition (INH)” value [21] was “Active”, the “inhibition (INH)” value [22] was “Active” and the half-life [23] was 7 min. For the same compound, the IC50 [24] was 10 µM, the activity at 10 µM (UGT1A3) was 62% and the Drug uptake [25] was “Metabolite_Detected”. For the same compound, the fraction unbound [26] was 0.363 and the IC50 [27] was 4 µM.
